From ChEMBL document CHEMBL4811254, “Beyond Basicity: Discovery of Nonbasic DENV-2 Protease Inhibitors with Potent Activity in Cell Culture” (J Med Chem, 2021)
The source made the active and inactive calls.

Tests used:
[1] = molecular target: Genome polyprotein (dengue virus type 2) (UniProt P29990); assay: Inhibition of NS2B-NS3 protease in DENV2proHeLa system assessed as inhibition of luciferase signal at 12.5 uM incubated for 24 hrs by luciferase reporter gene assay; format: cell-based; settings: HeLa
Method in brief: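 Stable DENV2proHeLa cells seeded at 2 × 10⁴/well and dosed immediately, then incubated 24 h at 37 °C. Cells lysed 15 min at room temperature. Luciferase read with coelenterazine (2.75 μM in PBS) injection, luminescence 5 s. Triplicates; percent inhibition calculated relative to untreated control; background from cell-free wells.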

[2] = molecular target: Prothrombin (Homo sapiens) (UniProt P00734); assay: Inhibition of thrombin in human plasma using Boc-Val-Pro-Arg-AMC as substrate at 25 uM preincubated with enzyme for 15 mins followed by substrate addition and measured for 15 mins by fluorimetric assay; format: cell-free; settings: time 30.0 min
[3] = Cytotoxicity against human HeLa cells assessed as reduction in cell viability incubated for 24 hrs by CellTiter-Blue assay; format: cell-based
Method in brief: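 Viability by CellTiter-Blue in HeLa or Huh-7 cells exposed to compound dilutions. Plates run in parallel with the reporter assay (HeLa) or the virus titer assay (Huh-7).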

Trypsin (Homo sapiens) = Trypsin (Homo sapiens) (UniProt P07477+P07478+P35030); assay: Inhibition of trypsin (unknown origin) using Boc-Val-Pro-Arg-AMC as substrate at 50 uM preincubated with enzyme for 15 mins followed by substrate addition and measured for 15 mins by fluorimetric assay; format: protein assay; settings: time 30.0 min
[4] = molecular target: Genome polyprotein (dengue virus type 2) (UniProt P29990); assay: Inhibition of DENV2 NS2B-NS3 protease expressed in Escherichia coli BL21 lambda(DE3) using FRET substrate preincubated with enzyme for 15 mins in presence of detergent CHAPS followed by substrate addition for 15 mins by fluorescence based analysis; settings: time 30.0 min
Genome polyprotein = Genome polyprotein (dengue virus type 2, UniProt P29990); assay: Inhibition of NS2B-NS3 protease in DENV2proHeLa system assessed as inhibition of luciferase signal incubated for 24 hrs by luciferase reporter gene assay; format: cell-based, HeLa
Method in brief: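 HeLa cells stably carrying the reporter system, 2 × 10⁴ per well, given inhibitor at seeding and held 24 h at 37 °C. Cells lysed 15 min at room temperature. Luciferase read for 5 s after injecting coelenterazine (2.75 μM in PBS). Triplicate wells per concentration; percent inhibition taken against untreated cells. EC50/EC90 from 4-parameter dose-response fit, background from cell-free wells subtracted.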

Row | SMILES | inhibition [1] | inhibition [2] | CC50 at 24 h [3] | inhibition (Trypsin (Homo sapiens)) | inhibition [4] | EC50 (Genome polyprotein)
1 | CCCCCC(=O)N[C@H](C(=O)N1CCC(C(=O)Nc2ccccc2)CC1)c1ccc(OCc2ccccc2)cc1 | 35% | inactive | > 50 µM | inactive | Active | 20 µM
2 | NC(=O)c1ccc(CNC(=O)[C@@H](NC(=O)Cc2ccc(-c3ccccc3)cc2)c2ccc(OCc3ccccc3)cc2)cc1 | 25% | inactive | > 50 µM | inactive | Active | –
3 | CCCCCC(=O)N[C@@H](C(=O)NCc1ccc(C(N)=O)cc1)c1ccc(OCc2ccc(Cl)c(Cl)c2)cc1 | 19% | inactive | > 50 µM | inactive | Active | –
4 | CCCCCC(=O)N[C@H](C(=O)NNc1ccc(C(N)=O)cc1)c1ccc(OCc2ccccc2)cc1 | 60% | inactive | > 25 µM | inactive | Active | 8.7 µM
5 | CCCCCC(=O)N[C@H](C(=O)Nc1cccc(C(N)=O)c1)c1ccc(OCc2c(Cl)cccc2Cl)cc1 | 65% | inactive | > 50 µM | inactive | Active | 2.4 µM
6 | NC(=O)c1cccc(NC(=O)[C@@H](NC(=O)c2ccc3ccccc3c2)c2ccc(OCc3ccccc3)cc2)c1 | 71% | inactive | > 100 µM | inactive | – | 4.5 µM
7 | NC(=O)c1cccc(NC(=O)[C@@H](NC(=O)c2ccc(-c3ccccc3)cc2)c2ccc(OCc3ccccc3)cc2)c1 | 79% | inactive | > 100 µM | inactive | – | 1.7 µM
8 | NC(=O)c1ccc(CNC(=O)[C@@H](NC(=O)c2cc3ccccc3s2)c2ccc(OCc3ccccc3)cc2)cc1 | 71% | inactive | > 50 µM | inactive | – | 6.6 µM
9 | CCCCCC(=O)N[C@H](C(=O)NCc1ccc(NC(C)=O)cc1)c1ccc(OCc2ccccc2)cc1 | 55% | inactive | > 100 µM | inactive | – | 14 µM
10 | CCCCCC(=O)N[C@H](C(=O)NCc1ccc(C(=O)NN)cc1)c1ccc(OCc2ccccc2)cc1 | – | inactive | – | inactive | Active | –
11 | CCCCCC(=O)N[C@H](C(=O)NCc1ccc(C(N)=O)cc1)c1ccc(OCc2ccc(C(C)(C)C)cc2)cc1 | < 10% | inactive | > 12.5 µM | inactive | Active | –
12 | NC(=O)c1cccc(NC(=O)[C@@H](NC(=O)c2ccc(C(=O)N3CCOCC3)cc2)c2ccc(OCc3ccccc3)cc2)c1 | 40% | inactive | > 100 µM | inactive | – | 15 µM
13 | CCCCCC(=O)N[C@H](C(=O)NCc1ccc(C(N)=O)cc1)c1ccc(OCc2ccc(O)cc2)cc1 | 43% | inactive | > 50 µM | inactive | Active | –
14 | Cc1ccc(C)c(OCCCC(C)(C)C(=O)N[C@H](C(=O)Nc2cccc(C(N)=O)c2)c2ccc(OCc3ccccc3)cc2)c1 | 82% | inactive | > 25 µM | inactive | – | 1.7 µM
15 | NC(=O)c1cccc(NC(=O)[C@@H](NC(=O)c2cccc(C(=O)N3CCOCC3)c2)c2ccc(OCc3ccccc3)cc2)c1 | 35% | inactive | > 100 µM | inactive | – | 23 µM
16 | CCCCCCN[C@H](C(=O)NCc1ccc(C(N)=O)cc1)c1ccc(OCc2ccccc2)cc1 | 19% | inactive | > 50 µM | inactive | Active | –
17 | NC(=O)c1ccc(CNC(=O)[C@@H](NC(=O)CCc2ccccc2)c2ccc(OCc3ccccc3)cc2)cc1 | 57% | inactive | > 50 µM | inactive | – | 12 µM
18 | CCCCC(=O)N[C@H](C(=O)NCc1ccc(C(N)=O)cc1)c1ccc(OCc2ccccc2)cc1 | 38% | inactive | > 100 µM | inactive | – | 14 µM
19 | COc1cccc(COc2ccc([C@H](NC(=O)c3ccc(Oc4ccccc4)cc3)C(=O)Nc3cccc(C(N)=O)c3)cc2)c1 | 73% | inactive | > 100 µM | inactive | – | 2.1 µM
20 | NCc1ccc(C(=O)N[C@H](C(=O)NCc2ccc(C(N)=O)cc2)c2ccc(OCc3ccccc3)cc2)cc1 | 24% | inactive | > 50 µM | inactive | – | 29 µM
21 | CCCCCC(=O)N[C@H](C(=O)NCCc1ccc(O)cc1)c1ccc(OCc2ccccc2)cc1 | 58% | inactive | > 25 µM | inactive | – | 10 µM
22 | CCCCCCCC(=O)N[C@H](C(=O)Nc1cccc(C(N)=O)c1)c1ccc(OCc2ccccc2)cc1 | 66% | inactive | > 12.5 µM | inactive | – | 2.2 µM
23 | NC(=O)c1ccc(CNC(=O)[C@@H](NC(=O)c2cccs2)c2ccc(OCc3ccccc3)cc2)cc1 | 72% | inactive | > 50 µM | inactive | – | 8.4 µM
24 | CCCCCC(=O)N[C@H](C(=O)NCCc1ccc(C(N)=O)cc1)c1ccc(OCc2ccccc2)cc1 | 62% | inactive | > 100 µM | inactive | – | 7.7 µM
25 | CCCCCC(=O)N[C@H](C(=O)NCc1ccc(OC)cc1)c1ccc(OCc2ccccc2)cc1 | 35% | inactive | > 50 µM | inactive | – | 28 µM
26 | CCCC[C@H](NC(C)=O)C(=O)N[C@H](C(=O)NCc1ccc(C(N)=O)cc1)c1ccc(OCc2ccccc2)cc1 | 16% | inactive | > 50 µM | inactive | Active | –
27 | CCCCCC(=O)N[C@H](C(=O)N1CCCCC1)c1ccc(OCc2ccccc2)cc1 | 58% | inactive | 29 µM | inactive | – | 13 µM
28 | CCCCCC(=O)N[C@H](C(=O)NCc1ccc(C(N)=O)cc1)c1ccc(OCc2ccc(C(F)(F)F)cc2)cc1 | 53% | inactive | > 100 µM | inactive | – | 9.8 µM
